Results on 25 molecules are retold here after ChEMBL document CHEMBL4219080, “Discovery of novel 4-aryl-thieno[1,4]diazepin-2-one derivatives targeting multiple protein kinases as anticancer agents” (Bioorg Med Chem, 2018).

In general, IC50 refers to the point on the concentration scale where inhibition reaches its midpoint. One may read the GI50 as the concentration giving 50% growth inhibition. Low readings indicate more potent growth inhibition, high ones less potent growth inhibition.

SMILES strings stand for the structures. The source made the active and inactive calls. No cut-off for these calls is given here.

T3 sequence (P09619 whole entry): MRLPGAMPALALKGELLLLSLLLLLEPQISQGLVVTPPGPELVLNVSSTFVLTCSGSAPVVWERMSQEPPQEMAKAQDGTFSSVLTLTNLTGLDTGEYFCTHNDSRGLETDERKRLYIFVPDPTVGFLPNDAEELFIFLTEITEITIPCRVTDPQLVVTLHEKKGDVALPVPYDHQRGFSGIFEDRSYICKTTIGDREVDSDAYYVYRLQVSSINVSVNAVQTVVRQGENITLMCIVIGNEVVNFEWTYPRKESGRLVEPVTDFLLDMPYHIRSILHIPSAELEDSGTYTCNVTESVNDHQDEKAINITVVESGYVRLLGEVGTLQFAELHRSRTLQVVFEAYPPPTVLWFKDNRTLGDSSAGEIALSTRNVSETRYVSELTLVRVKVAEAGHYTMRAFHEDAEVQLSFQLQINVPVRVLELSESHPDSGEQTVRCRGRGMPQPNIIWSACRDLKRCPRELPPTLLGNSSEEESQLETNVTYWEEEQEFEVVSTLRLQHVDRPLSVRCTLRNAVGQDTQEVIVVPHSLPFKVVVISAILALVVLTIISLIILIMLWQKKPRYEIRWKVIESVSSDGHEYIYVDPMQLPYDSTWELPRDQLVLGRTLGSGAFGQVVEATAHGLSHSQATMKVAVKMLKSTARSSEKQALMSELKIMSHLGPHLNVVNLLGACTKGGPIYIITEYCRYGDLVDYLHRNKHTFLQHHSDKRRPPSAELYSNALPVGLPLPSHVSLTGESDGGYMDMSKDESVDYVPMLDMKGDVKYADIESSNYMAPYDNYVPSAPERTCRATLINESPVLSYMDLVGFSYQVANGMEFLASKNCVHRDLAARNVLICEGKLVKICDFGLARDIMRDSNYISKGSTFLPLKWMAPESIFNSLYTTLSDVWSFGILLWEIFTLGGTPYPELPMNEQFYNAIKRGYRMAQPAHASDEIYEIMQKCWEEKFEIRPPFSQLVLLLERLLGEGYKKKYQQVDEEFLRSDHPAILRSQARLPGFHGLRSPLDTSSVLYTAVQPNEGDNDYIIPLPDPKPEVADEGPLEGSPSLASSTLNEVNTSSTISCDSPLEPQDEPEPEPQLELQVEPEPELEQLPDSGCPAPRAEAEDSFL

In the first assay the target is T1, Macrophage colony-stimulating factor 1 receptor (Homo sapiens, UniProt P07333). As to the kind of experiment: Inhibition of human FMS using myelin basic protein as substrate at 10 uM after 40 mins in presence of [gamma-33P]-ATP by liquid scintillation counting method.
T1 sequence (P07333 whole entry): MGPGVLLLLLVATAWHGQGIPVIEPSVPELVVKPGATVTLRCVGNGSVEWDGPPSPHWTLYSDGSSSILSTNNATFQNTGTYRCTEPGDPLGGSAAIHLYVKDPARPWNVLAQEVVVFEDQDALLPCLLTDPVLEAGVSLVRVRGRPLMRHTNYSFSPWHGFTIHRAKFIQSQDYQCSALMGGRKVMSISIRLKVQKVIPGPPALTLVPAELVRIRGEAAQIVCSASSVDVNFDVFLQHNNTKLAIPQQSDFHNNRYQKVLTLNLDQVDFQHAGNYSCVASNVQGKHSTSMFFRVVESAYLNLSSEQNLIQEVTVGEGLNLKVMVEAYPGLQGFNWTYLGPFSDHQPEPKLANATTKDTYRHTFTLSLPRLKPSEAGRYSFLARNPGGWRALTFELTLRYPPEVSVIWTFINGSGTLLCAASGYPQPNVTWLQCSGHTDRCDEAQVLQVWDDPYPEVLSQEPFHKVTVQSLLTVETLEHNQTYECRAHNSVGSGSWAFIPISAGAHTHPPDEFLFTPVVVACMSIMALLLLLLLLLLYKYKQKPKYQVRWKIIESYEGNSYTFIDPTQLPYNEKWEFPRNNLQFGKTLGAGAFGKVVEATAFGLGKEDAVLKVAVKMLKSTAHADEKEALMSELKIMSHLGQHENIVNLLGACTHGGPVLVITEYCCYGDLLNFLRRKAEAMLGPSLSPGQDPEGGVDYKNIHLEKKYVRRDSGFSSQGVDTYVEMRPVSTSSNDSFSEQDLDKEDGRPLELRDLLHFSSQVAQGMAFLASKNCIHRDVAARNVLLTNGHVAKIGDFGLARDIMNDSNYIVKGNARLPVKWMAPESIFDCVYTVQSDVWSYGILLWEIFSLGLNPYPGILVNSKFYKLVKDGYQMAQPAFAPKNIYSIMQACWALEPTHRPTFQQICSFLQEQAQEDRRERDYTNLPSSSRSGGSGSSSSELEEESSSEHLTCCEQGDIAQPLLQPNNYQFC
Settings: not given
Turning to `CCN1CCN(Cc2ccc(NC(=O)Nc3ccc(C4=Nc5cscc5NC(=O)C4)cc3)cc2C(F)(F)F)CC1`, the inhibition result is “Active”.

Another assay deals with T2, Proto-oncogene tyrosine-protein kinase receptor Ret (Homo sapiens, UniProt P07949). As to the kind of experiment: Inhibition of human RET using KKKVSRSGLYRSPSMPENLNRPR as substrate at 10 uM after 40 mins in presence of [gamma-33P]-ATP by liquid scintillation counting method.
T2 sequence (P07949 whole entry): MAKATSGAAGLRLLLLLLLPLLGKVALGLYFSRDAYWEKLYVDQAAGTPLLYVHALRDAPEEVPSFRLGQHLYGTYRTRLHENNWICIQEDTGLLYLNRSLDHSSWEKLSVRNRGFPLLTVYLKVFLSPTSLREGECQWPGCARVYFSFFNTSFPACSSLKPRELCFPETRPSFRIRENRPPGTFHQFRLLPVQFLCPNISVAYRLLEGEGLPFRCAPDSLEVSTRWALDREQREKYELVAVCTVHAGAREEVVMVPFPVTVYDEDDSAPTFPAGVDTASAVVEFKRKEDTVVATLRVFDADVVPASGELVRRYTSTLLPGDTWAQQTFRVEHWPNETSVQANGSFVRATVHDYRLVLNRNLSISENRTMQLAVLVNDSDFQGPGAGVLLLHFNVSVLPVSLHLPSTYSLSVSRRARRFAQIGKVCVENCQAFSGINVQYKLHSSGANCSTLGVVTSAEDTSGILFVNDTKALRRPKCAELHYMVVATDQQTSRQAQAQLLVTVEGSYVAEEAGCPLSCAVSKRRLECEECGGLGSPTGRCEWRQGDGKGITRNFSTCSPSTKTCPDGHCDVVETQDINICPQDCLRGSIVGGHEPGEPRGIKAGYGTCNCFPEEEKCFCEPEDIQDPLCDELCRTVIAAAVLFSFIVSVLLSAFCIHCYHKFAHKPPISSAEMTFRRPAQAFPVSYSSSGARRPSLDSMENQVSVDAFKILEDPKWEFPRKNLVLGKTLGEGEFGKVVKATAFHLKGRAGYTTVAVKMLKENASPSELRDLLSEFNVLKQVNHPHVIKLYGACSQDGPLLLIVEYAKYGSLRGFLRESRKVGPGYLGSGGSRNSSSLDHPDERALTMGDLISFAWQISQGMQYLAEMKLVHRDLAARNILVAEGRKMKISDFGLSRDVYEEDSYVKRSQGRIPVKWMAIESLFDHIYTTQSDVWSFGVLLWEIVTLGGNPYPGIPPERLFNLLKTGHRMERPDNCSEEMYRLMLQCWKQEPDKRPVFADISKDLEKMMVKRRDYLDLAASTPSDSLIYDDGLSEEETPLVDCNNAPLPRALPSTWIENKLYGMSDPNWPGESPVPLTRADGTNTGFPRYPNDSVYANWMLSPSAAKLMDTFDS
Settings: not given
Take `CCN1CCN(Cc2ccc(NC(=O)Nc3ccc(C4=Nc5cscc5NC(=O)C4)cc3)cc2C(F)(F)F)CC1`: the inhibition result is “Active”.

The target of a further assay is T1, Macrophage colony-stimulating factor 1 receptor. As to the kind of experiment: Inhibition of human FMS using myelin basic protein as substrate after 40 mins in presence of [gamma-33P]-ATP by liquid scintillation counting method.
Settings: not given
The gist of the method:
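Radiometric filter-binding assay with human FMS (5–10 mU) in 25 mM Tris pH 7.5, 0.02 mM EGTA, 0.66 mg/mL myelin basic protein and 10 mM magnesium acetate, with [γ-33P]ATP (approx. 500 cpm/pmol). Started with Mg-ATP mix and run 40 min at room temperature. Stopped with 3% phosphoric acid, spotted on P30 filtermat, washed in 75 mM phosphoric acid then methanol, scintillation counted.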
On to `CCN1CCN(Cc2ccc(NC(=O)Nc3ccc(C4=Nc5cscc5NC(=O)C4)cc3)cc2C(F)(F)F)CC1`, for which the IC50 is 0.00373 µM.

A further assay has as its target T3, Platelet-derived growth factor receptor beta (Homo sapiens, UniProt P09619). As to the kind of experiment: Inhibition of PDGFRb (unknown origin) after 40 mins in presence of [gamma-33P]-ATP by liquid scintillation counting method.
Settings: not given
Regarding `CCN1CCN(Cc2ccc(NC(=O)Nc3ccc(C4=Nc5cscc5NC(=O)C4)cc3)cc2C(F)(F)F)CC1`, the IC50 came to 0.0634 µM.

A further assay concerns U-937. As to the kind of experiment: Antiproliferative activity against human U937 cells after 24 hrs by MTT assay. As to conditions: U-937, 24 h. The assay is classed as functional. The method, boiled down: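 U937 cells kept in RPMI 1640 with 10% FBS, 1% penicillin/streptomycin and 25 mM HEPES (37 °C, 5% CO₂). Seeded at 5×10³ cells/well and held 24 h before exposure to 12 concentrations in 3-fold serial dilution. MTT reduction read at 570 nm. IC50 obtained by curve fitting.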
Background: Formazan colour is commonly taken as a measure of viable cells.
`CCN1CCN(Cc2ccc(NC(=O)Nc3cccc(C4=Nc5cscc5NC(=O)C4)c3)cc2C(F)(F)F)CC1`: the GI50 was determined as 2.75 µM. The molecule `O=C1CC(c2cccc(NC(=O)Nc3ccc(Cl)cc3)c2)=Nc2cscc2N1` displayed a GI50 of 4.55 µM. On the same count and under the same terms, as for `O=C(Cc1c[nH]c2ccccc12)Nc1ccc(C2=Nc3cscc3NC(=O)C2)cc1`, the figure is more than 30 µM; as for `CNC(=O)c1cc(Oc2ccc(NC(=O)Nc3ccc(Cl)c(C(F)(F)F)c3)cc2)ccn1` [SORAFENIB], 2.34 µM; as for `O=C1CC(c2cccc(NC(=O)c3cnn(-c4ccccc4)c3C(F)(F)F)c2)=Nc2cscc2N1`, 9.64 µM. In turn, `O=C1CC(c2ccc(NC(=O)Nc3ccc(Cl)c(C(F)(F)F)c3)cc2)=Nc2cscc2N1` displayed a GI50 of 4.08 µM. Take `O=C1CC(c2cccc(NC(=O)Nc3ccc(Cl)c(Cl)c3)c2)=Nc2cscc2N1`: it took 3.2 µM to inhibit growth by half (GI50).

In turn, `O=C1CC(c2cccc(NC(=O)Nc3ccc(Cl)c(C(F)(F)F)c3)c2)=Nc2cscc2N1` registered a GI50 of 14.3 µM.

Regarding `O=C1CC(c2ccc(NC(=O)c3ccccc3-c3ccccc3)cc2)=Nc2cscc2N1`, it took 3.77 µM to inhibit growth by half (GI50). In turn, `CN1CCN(c2cc(C(=O)Nc3ccc(C4=Nc5cscc5NC(=O)C4)cc3)cc(C(F)(F)F)c2)CC1` had a GI50 of more than 30 µM. Turning to `O=C1CC(c2cccc(NC(=O)c3ccccc3-c3ccccc3)c2)=Nc2cscc2N1`, it took 1.03 µM to inhibit growth by half (GI50). Still for that read-out and setting: next, `O=C1CC(c2ccc(NC(=O)Nc3ccc(Cl)cc3)cc2)=Nc2cscc2N1`: 0.964 µM; `O=C(Cc1c[nH]c2ccccc12)Nc1cccc(C2=Nc3cscc3NC(=O)C2)c1`: more than 30 µM.

In another assay the target is Vascular endothelial growth factor receptor 3 (Homo sapiens) (UniProt P35916). As to the kind of experiment: Inhibition of human FLT4 using poly[Glu:Tyr] (4:1) as substrate at 10 uM after 40 mins in presence of [gamma-33P]-ATP by liquid scintillation counting method.
Chain of Vascular endothelial growth factor receptor 3 (Homo sapiens) (P35916 whole entry): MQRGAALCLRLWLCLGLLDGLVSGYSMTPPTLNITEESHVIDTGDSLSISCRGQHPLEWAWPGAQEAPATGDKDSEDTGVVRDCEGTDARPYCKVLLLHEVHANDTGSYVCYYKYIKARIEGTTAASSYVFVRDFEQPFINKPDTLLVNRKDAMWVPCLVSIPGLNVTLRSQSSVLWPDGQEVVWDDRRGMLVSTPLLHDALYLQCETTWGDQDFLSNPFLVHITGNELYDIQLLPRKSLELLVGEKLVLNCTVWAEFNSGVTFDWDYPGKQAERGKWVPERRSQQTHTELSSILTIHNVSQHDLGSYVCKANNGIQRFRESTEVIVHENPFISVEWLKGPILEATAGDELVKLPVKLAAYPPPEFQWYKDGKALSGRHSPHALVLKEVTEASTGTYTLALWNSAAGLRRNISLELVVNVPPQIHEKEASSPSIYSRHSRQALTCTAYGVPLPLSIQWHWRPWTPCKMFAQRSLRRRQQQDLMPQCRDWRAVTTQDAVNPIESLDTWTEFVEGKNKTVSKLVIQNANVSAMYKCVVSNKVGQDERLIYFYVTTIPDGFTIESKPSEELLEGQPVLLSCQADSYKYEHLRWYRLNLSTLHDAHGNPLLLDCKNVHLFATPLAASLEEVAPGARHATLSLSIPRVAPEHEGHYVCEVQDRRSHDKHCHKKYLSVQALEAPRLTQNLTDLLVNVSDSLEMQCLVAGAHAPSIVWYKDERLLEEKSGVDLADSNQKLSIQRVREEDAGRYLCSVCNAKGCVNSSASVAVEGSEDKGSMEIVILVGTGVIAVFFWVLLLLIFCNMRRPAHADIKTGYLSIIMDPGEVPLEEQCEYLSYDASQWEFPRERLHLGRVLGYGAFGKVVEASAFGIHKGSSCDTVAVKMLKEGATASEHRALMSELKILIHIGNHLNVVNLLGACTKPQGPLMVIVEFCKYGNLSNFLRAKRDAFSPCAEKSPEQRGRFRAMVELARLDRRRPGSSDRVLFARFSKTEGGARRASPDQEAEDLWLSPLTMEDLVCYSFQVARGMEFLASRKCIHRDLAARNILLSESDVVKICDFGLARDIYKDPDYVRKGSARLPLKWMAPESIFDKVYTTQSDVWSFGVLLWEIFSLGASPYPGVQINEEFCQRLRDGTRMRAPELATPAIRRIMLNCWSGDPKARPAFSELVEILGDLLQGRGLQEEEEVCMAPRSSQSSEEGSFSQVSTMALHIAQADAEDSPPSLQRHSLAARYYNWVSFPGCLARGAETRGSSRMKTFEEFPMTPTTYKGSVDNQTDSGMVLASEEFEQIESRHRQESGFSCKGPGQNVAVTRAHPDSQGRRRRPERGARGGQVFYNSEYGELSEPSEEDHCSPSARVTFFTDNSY
Settings: not given
As for `CCN1CCN(Cc2ccc(NC(=O)Nc3ccc(C4=Nc5cscc5NC(=O)C4)cc3)cc2C(F)(F)F)CC1`, the inhibition entry was “Active”.

System in the next assay: not listed separately
As to the kind of experiment: Antiproliferative activity against human A375P cells after 24 hrs by MTT assay. The assay is classed as functional.
Settings: not given
The method, boiled down:
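A375P cells grown in DMEM with 10% FBS and 1% penicillin/streptomycin at 37 °C, 5% CO₂. Harvested with trypsin-EDTA, seeded at 5×10³ cells/well and incubated 24 h before dosing with a 12-point, 3-fold serial dilution. Viability by MTT reduction, absorbance at 590 nm. IC50 derived by curve fitting.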
`CCN1CCN(Cc2ccc(NC(=O)Nc3cccc(C4=Nc5cscc5NC(=O)C4)c3)cc2C(F)(F)F)CC1` came in with a GI50 of 1.82 µM.

On to `O=C1CC(c2cccc(NC(=O)Nc3ccc(Cl)cc3)c2)=Nc2cscc2N1`, for which the GI50 amounted to 5.04 µM. Molecule `CCN1CCN(Cc2ccc(NC(=O)Nc3ccc(C4=Nc5cscc5NC(=O)C4)cc3)cc2C(F)(F)F)CC1` had a GI50 of 0.32 µM.

In the case of `O=C1CC(c2cccc(NC(=O)c3cnc4ccccc4c3)c2)=Nc2cscc2N1`, the GI50 came out at 6.87 µM. Consider `O=C(Cc1c[nH]c2ccccc12)Nc1ccc(C2=Nc3cscc3NC(=O)C2)cc1`, for which the GI50 is more than 30 µM. Consider `O=C1CC(c2cccc(NC(=O)c3cc(N4CCOCC4)cc(C(F)(F)F)c3)c2)=Nc2cscc2N1`, for which the GI50 is 1.98 µM. Same read-out and setting: next, `O=C1CC(c2ccc(NC(=O)Nc3ccc(Cl)c(Cl)c3)cc2)=Nc2cscc2N1`: 2.06 µM. In turn, `CNC(=O)c1cc(Oc2ccc(NC(=O)Nc3ccc(Cl)c(C(F)(F)F)c3)cc2)ccn1` [SORAFENIB] returned a GI50 of 3.4 µM.

Regarding `O=C1CC(c2ccc(NC(=O)Nc3ccc(Cl)c(C(F)(F)F)c3)cc2)=Nc2cscc2N1`, the GI50 was 1.7 µM. As for `O=C1CC(c2cccc(NC(=O)Nc3ccc(Cl)c(Cl)c3)c2)=Nc2cscc2N1`, the GI50 amounted to 11 µM. Turning to `O=C1CC(c2cccc(NC(=O)Nc3ccc(Cl)c(C(F)(F)F)c3)c2)=Nc2cscc2N1`, growth was halved (GI50) at 8.25 µM.

`O=C1CC(c2ccc(NC(=O)c3ccccc3-c3ccccc3)cc2)=Nc2cscc2N1` gave a GI50 of more than 30 µM. `O=C1CC(c2ccc(NC(=O)c3cnn(-c4ccccc4)c3C(F)(F)F)cc2)=Nc2cscc2N1` displayed a GI50 of 6.85 µM.

The molecule `CN1CCN(c2cc(C(=O)Nc3ccc(C4=Nc5cscc5NC(=O)C4)cc3)cc(C(F)(F)F)c2)CC1` gave a GI50 of more than 30 µM.

As to `CC(=O)N1CCC(C(=O)Nc2ccc(C3=Nc4cscc4NC(=O)C3)cc2)CC1`, the GI50 is more than 30 µM.

As for `CN1CCN(c2cc(C(=O)Nc3cccc(C4=Nc5cscc5NC(=O)C4)c3)cc(C(F)(F)F)c2)CC1`, the GI50 is 3.04 µM. `O=C1CC(c2cccc(NC(=O)c3ccc(Cl)c(C(F)(F)F)c3)c2)=Nc2cscc2N1` came in with a GI50 of 4.99 µM. The same measure, in the same setting: as for `Cc1c(C)c2c(c(C)c1O)CC[C@](C)(C(=O)Nc1cccc(C3=Nc4cscc4NC(=O)C3)c1)O2`, the figure is more than 30 µM; as for `O=C(Cc1ccc(-c2ccccc2)cc1)Nc1ccc(C2=Nc3cscc3NC(=O)C2)cc1`, 8.7 µM. `O=C1CC(c2ccc(NC(=O)c3cc(N4CCOCC4)cc(C(F)(F)F)c3)cc2)=Nc2cscc2N1` gave a GI50 of 3.45 µM. With `O=C1CC(c2cccc(NC(=O)c3ccccc3-c3ccccc3)c2)=Nc2cscc2N1`, the 50% growth inhibitory concentration (GI50) came to 3.25 µM. For the molecule `O=C1CC(c2ccc(NC(=O)Nc3ccc(Cl)cc3)cc2)=Nc2cscc2N1`, the GI50 stood at 3.12 µM. `O=C1CC(c2ccc(NC(=O)c3ccc(Cl)c(C(F)(F)F)c3)cc2)=Nc2cscc2N1` showed a GI50 of 7.85 µM. Regarding `O=C(Cc1c[nH]c2ccccc12)Nc1cccc(C2=Nc3cscc3NC(=O)C2)c1`, the GI50 is more than 30 µM.

The target in the next assay is T4, Receptor-type tyrosine-protein kinase FLT3 (Homo sapiens, UniProt P36888).
T4 sequence (P36888 whole entry): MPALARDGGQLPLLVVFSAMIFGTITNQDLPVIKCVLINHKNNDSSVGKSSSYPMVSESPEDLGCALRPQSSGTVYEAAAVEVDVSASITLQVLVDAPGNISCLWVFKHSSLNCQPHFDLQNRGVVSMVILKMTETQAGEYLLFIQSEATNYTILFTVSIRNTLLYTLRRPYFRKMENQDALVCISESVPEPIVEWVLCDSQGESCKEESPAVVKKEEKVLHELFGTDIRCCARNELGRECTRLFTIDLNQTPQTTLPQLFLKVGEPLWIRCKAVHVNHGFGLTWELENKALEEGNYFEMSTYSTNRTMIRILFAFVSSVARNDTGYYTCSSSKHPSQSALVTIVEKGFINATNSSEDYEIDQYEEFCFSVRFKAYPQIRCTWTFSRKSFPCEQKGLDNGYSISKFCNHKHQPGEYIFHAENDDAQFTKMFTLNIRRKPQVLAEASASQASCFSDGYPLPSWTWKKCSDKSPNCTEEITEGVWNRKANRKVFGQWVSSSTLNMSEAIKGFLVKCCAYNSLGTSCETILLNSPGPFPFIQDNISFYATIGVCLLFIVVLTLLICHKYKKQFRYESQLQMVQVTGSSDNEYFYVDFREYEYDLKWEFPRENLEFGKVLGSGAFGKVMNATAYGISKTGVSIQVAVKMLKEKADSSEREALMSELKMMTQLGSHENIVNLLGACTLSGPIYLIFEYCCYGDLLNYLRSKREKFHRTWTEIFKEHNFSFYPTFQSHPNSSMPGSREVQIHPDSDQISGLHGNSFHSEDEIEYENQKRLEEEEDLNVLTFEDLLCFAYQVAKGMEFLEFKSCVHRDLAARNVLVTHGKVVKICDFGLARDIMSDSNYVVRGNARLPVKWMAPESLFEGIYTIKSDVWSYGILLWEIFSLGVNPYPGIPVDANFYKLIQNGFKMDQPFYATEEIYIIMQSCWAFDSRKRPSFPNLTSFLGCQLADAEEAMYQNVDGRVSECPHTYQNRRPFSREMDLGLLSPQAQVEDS
As to the kind of experiment: Inhibition of FLT3 (unknown origin) after 40 mins in presence of [gamma-33P]-ATP by liquid scintillation counting method.
Settings: not given
As to `CCN1CCN(Cc2ccc(NC(=O)Nc3ccc(C4=Nc5cscc5NC(=O)C4)cc3)cc2C(F)(F)F)CC1`, the IC50 worked out at 0.0279 µM.

The next assay has as its target T2, Proto-oncogene tyrosine-protein kinase receptor Ret. As to the kind of experiment: Inhibition of RET (unknown origin) after 40 mins in presence of [gamma-33P]-ATP by liquid scintillation counting method.
Settings: not given
Consider `CCN1CCN(Cc2ccc(NC(=O)Nc3ccc(C4=Nc5cscc5NC(=O)C4)cc3)cc2C(F)(F)F)CC1`, for which the IC50 was 0.0716 µM.

The next assay addresses T3, Platelet-derived growth factor receptor beta. As to the kind of experiment: Inhibition of human PDGFRb using poly[Glu:Tyr] (4:1) as substrate at 10 uM after 40 mins in presence of [gamma-33P]-ATP by liquid scintillation counting method.
Settings: not given
As for `CCN1CCN(Cc2ccc(NC(=O)Nc3ccc(C4=Nc5cscc5NC(=O)C4)cc3)cc2C(F)(F)F)CC1`, the inhibition entry is “Active”.

The target in a further assay is Receptor-type tyrosine-protein kinase FLT3 (Homo sapiens) (UniProt P36888). As to the kind of experiment: Inhibition of human FLT3 using EAIYAAPFAKKK peptide as substrate at 10 uM after 40 mins in presence of [gamma-33P]-ATP by liquid scintillation counting method.
Settings: not given
As to `CCN1CCN(Cc2ccc(NC(=O)Nc3ccc(C4=Nc5cscc5NC(=O)C4)cc3)cc2C(F)(F)F)CC1`, the inhibition result was “Active”.
